Data from PMC3772679 (The European journal of neuroscience, 2012).
pEC50: −log10 of the molar value. Like-named read-outs stand apart in the source and are kept apart here.

Legend:
[1] = system: PC GABAA receptor (β1-subunit-containing); assay: Loreclezole inhibition of GABA-mediated current in cultured Purkinje cells; assay type: cell-based, rat; settings: 30 µM
Outline: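 Cerebellar neurons plated on glass coverslips (2.8 × 10^5 cells), kept at 37 °C in 5% CO2 and recorded after 10–14 days in vitro. 1 s pulses of 20 µM GABA every 30 s until baseline stable; 30 µM test compound (DMSO stock diluted in saline) applied by local perfusion for 30 s, then kept through three more GABA pulses. 1 mM GABA given at end of recording. n = individual cells; mean ± SEM.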

[2] = system: PC GABAA receptor (GABAergic IPSC in Purkinje neurons); assay type: cell-based, mouse; settings: for IPSC decay time constant in the presence of etomidate: 3 µM, 10 min
[3] = molecular target: GABAA receptors composed of α1β3γ2; settings: heterologous expression systems; ref Belelli et al., 2003; cited from earlier work

Compound: Cl/C(=C\n1cncn1)c1ccc(Cl)cc1Cl [loreclezole]
- Initial reduction in GABA-mediated current ([1]; 30 s pre-application, 20 µM GABA pulses): 30%
- Maximal decrease in GABA-mediated current with subsequent pulses of GABA ([1]; 20 µM GABA pulses every 30 s, n = 4): 65.5 ± 6.8%

Compound: picrotoxin
- Effect on outward GABAergic IPSC in Purkinje neurons ([2]; data not shown): blocked

Compound: CCOC(=O)c1cncn1[C@H](C)c1ccccc1 [Etomidate]
- pEC50 [3]: 5.40
- IPSC decay time constant in the presence of etomidate ([2]; slices 3 h after CA/CPR, P < 0.05 vs sham): 534.5 ± 42.3 ms
- IPSC decay time constant in the presence of etomidate ([2]; slices from control sham-operated mice): 837 ± 128 ms
